Test results taken from ChEMBL document CHEMBL3272103, “Synthesis and central nervous system evaluation of some 5-alkoxy-3H-1,4-benzodiazepin-2(1H)-ones” (J Med Chem, 1977).

Assays:
[1] = Acute toxicity in ip dosed Wistar rat measured 2 hrs post dose; assay type: organism-based; settings: in vivo
Mus musculus [2] = assay: CNS depressant activity in ip dosed mouse assessed as ataxia; assay type: functional
Procedure, shortened: (§1)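 Behavioral observation in ip-dosed mice per a modified literature method, scoring ataxia, docility or loss of righting reflex. Ten animals per dose; ED50 in mg/kg ip.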

Mus musculus [3] = assay: CNS depressant activity in ip dosed mouse assessed as docility; assay type: functional; procedure, shortened: as §1
Mus musculus [4] = assay: CNS depressant activity in ip dosed mouse assessed as loss of righting reflex; assay type: functional; procedure, shortened: as §1
Mus musculus [5] = assay: Anticonvulsant activity in ip dosed mouse assessed as inhibition of N-sulfamoylhexahydroazepine-induced seizure; assay type: functional
Procedure, shortened: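 Mice dosed ip with test compound, then challenged with the convulsant N-sulfamoylhexahydroazepine; protection against seizures scored per a literature method. Ten animals per dose; ED50 derived in mg/kg ip.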

Mus musculus [6] = assay: CNS depressant activity in mouse assessed as reduction in amphetamine-induced locomotor activity at 150 mg/kg, ip; assay type: functional; set-up: scale not given: the % may be the effect or the level left; settings: route intraperitoneal
Procedure, shortened: (§2)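 Locomotor activity of mice recorded in photocell activity cages after dl-amphetamine 4.0 mg/kg ip plus test compound ip at the stated dose. Five mice per group; result given as % change in activity.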

Mus musculus [7] = assay: CNS depressant activity in ip dosed mouse assessed as reinduction of anesthesia measured as loss of righting reflex compound administered immediately post recovery from hexobarbital anesthesia; assay type: functional
Mus musculus [8] = assay: CNS depressant activity in mouse assessed as reduction in amphetamine-induced locomotor activity at 75 mg/kg, ip; assay type: functional; set-up: scale not given: the % may be the effect or the level left; settings: route intraperitoneal; procedure, shortened: as §2
Mus musculus [9] = assay: CNS depressant activity in mouse assessed as reduction in amphetamine-induced locomotor activity at 51.2 mg/kg, ip; assay type: functional; set-up: scale not given: the % may be the effect or the level left; settings: route intraperitoneal; procedure, shortened: as §2
Mus musculus [10] = assay: CNS depressant activity in ip dosed mouse assessed as induction of neurologic deficit by rotarod test; assay type: functional
Procedure, shortened: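 Rotarod test per a literature method in ip-dosed mice; failure scored as neurological deficit. Ten animals per dose; ND50 in mg/kg ip.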

Mus musculus [11] = assay: CNS depressant activity in mouse assessed as reduction in amphetamine-induced locomotor activity at 50 mg/kg, ip; assay type: functional; set-up: scale not given: the % may be the effect or the level left; settings: route intraperitoneal
Procedure, shortened: (§3)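 Mice given test compound ip alongside dl-amphetamine 4.0 mg/kg ip; locomotor activity recorded in photocell activity cages, five mice per group; expressed as % change in activity.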

Mus musculus [12] = assay: CNS depressant activity in mouse assessed as reduction in amphetamine-induced locomotor activity at 100 mg/kg, ip; assay type: functional; set-up: scale not given: the % may be the effect or the level left; settings: route intraperitoneal; procedure, shortened: as §2
Mus musculus [13] = assay: CNS depressant activity in mouse assessed as reduction in amphetamine-induced locomotor activity at 25.6 mg/kg, ip; assay type: functional; set-up: scale not given: the % may be the effect or the level left; settings: route intraperitoneal; procedure, shortened: as §2
Mus musculus [14] = assay: CNS depressant activity in mouse assessed as reduction in amphetamine-induced locomotor activity at 1.5 mg/kg, ip; assay type: functional; set-up: scale not given: the % may be the effect or the level left; settings: route intraperitoneal; procedure, shortened: as §3
Mus musculus [15] = assay: CNS depressant activity in mouse assessed as reduction in amphetamine-induced locomotor activity at 18.8 mg/kg, ip; assay type: functional; set-up: scale not given: the % may be the effect or the level left; settings: route intraperitoneal; procedure, shortened: as §2

Compound	LD50 at 2 h [1]	ED50 (Mus musculus [2])	ED50 (Mus musculus [3])	ED50 (Mus musculus [4])	ED50 (Mus musculus [5])	Activity (Mus musculus [6])	ED50 (Mus musculus [7])	Activity (Mus musculus [8])	Activity (Mus musculus [9])	ED50 (Mus musculus [10])	Activity (Mus musculus [11])	Activity (Mus musculus [12])	Activity (Mus musculus [13])	Activity (Mus musculus [14])	Activity (Mus musculus [15])
CCOC1=NCC(=O)N(c2ccccc2)c2ccc(Cl)cc21	650 mg/kg	300 mg/kg	300 mg/kg	300 mg/kg	> 150 mg/kg	50%	> 150 mg/kg	–	–	–	–	–	–	–	–
CCOC1=NCC(=O)N(CC)c2ccc(Cl)cc21	600 mg/kg	100 mg/kg	100 mg/kg	600 mg/kg	> 75 mg/kg	–	21.8 mg/kg	5%	–	–	–	–	–	–	–
CCOC1=NCC(=O)N(C)c2cc(Cl)ccc21	600 mg/kg	67.7 mg/kg	56.5 mg/kg	74.4 mg/kg	29.9 mg/kg	–	38.4 mg/kg	–	50%	61.8 mg/kg	–	–	–	–	–
COC1=NCC(=O)N(C)c2ccc(Cl)cc21	> 200 mg/kg	68 mg/kg	59.3 mg/kg	300 mg/kg	> 50 mg/kg	–	16.5 mg/kg	–	–	–	50%	–	–	–	–
CN1C(=O)CN=C(Oc2ccccc2F)c2cc(Cl)ccc21	650 mg/kg	240 mg/kg	240 mg/kg	428 mg/kg	> 200 mg/kg	–	> 200 mg/kg	–	45%	146 mg/kg	–	–	–	–	–
CCOC1=NCC(=O)N(C)c2c1cc(Cl)cc2[N+](=O)[O-]	–	–	–	–	> 102 mg/kg	–	> 102 mg/kg	–	19%	–	–	–	–	–	–
CN1C(=O)CN=C(Oc2ccccc2)c2cc(Cl)ccc21	–	–	–	–	50.1 mg/kg	–	> 102 mg/kg	–	68%	–	–	–	–	–	–
CC(OC1=NCC(=O)N(C)c2ccc(Cl)cc21)C(F)(F)F (configuration not stated)	300 mg/kg	250 mg/kg	130 mg/kg	288 mg/kg	100 mg/kg	–	> 200 mg/kg	–	–	123 mg/kg	–	73%	–	–	–
Cc1ccc2c(c1)C(=O)NCC(=O)N2C	–	–	–	–	> 102 mg/kg	–	> 102 mg/kg	–	62%	–	–	–	–	–	–
CN1C(=O)CN=C(OCCBr)c2cc(Cl)ccc21	–	–	–	–	> 102 mg/kg	–	> 102 mg/kg	–	–	–	–	–	–	–	–
CN1C(=O)CN=C(OCC(Cl)Cl)c2cc(Cl)ccc21	–	–	–	–	128 mg/kg	–	143 mg/kg	–	–	–	–	–	–	–	–
CN1C(=O)CNC(=O)c2cc(Cl)ccc21	–	–	–	–	> 100 mg/kg	–	39.4 mg/kg	–	–	–	–	75%	–	–	–
CCOC1=NCC(=O)N(C)c2ccc([N+](=O)[O-])cc21	600 mg/kg	42.5 mg/kg	11.3 mg/kg	37.5 mg/kg	87.8 mg/kg	–	9 mg/kg	–	27%	15.8 mg/kg	–	–	–	–	–
CN1C(=O)CN=C(OCC(F)(F)F)c2cc(Cl)ccc21	–	–	–	–	> 102 mg/kg	–	> 102 mg/kg	–	48%	–	–	–	–	–	–
C#CCOC1=NCC(=O)N(C)c2ccc(Cl)cc21	138 mg/kg	22.7 mg/kg	20.8 mg/kg	28.5 mg/kg	> 25 mg/kg	–	22.9 mg/kg	–	–	–	–	–	44%	–	–
CCOC1=NCC(=O)N(C)c2ccc(C)cc21	300 mg/kg	133 mg/kg	137 mg/kg	141 mg/kg	> 102 mg/kg	–	18.4 mg/kg	–	44%	87.6 mg/kg	–	–	–	–	–
CCCOC1=NCC(=O)N(C)c2ccc(Cl)cc21	> 400 mg/kg	52.5 mg/kg	93.1 mg/kg	78.1 mg/kg	38.2 mg/kg	–	19.2 mg/kg	–	50%	–	–	–	–	–	–
Cc1cc(Cl)ccc1OC1=NCC(=O)N(C)c2ccc(Cl)cc21	–	–	–	–	> 102 mg/kg	–	> 102 mg/kg	–	36%	–	–	–	–	–	–
CN1C(=O)CNC(=O)c2ccc(Cl)cc21	–	–	–	–	> 102 mg/kg	–	> 102 mg/kg	–	30%	–	–	–	–	–	–
C=CCOC1=NCC(=O)N(C)c2ccc(Cl)cc21	–	–	–	–	63.9 mg/kg	–	54.4 mg/kg	–	55%	–	–	–	–	–	–
CN1C(=O)CNC(=O)c2cc(Cl)cc([N+](=O)[O-])c21	–	–	–	–	> 102 mg/kg	–	> 102 mg/kg	–	24%	–	–	–	–	–	–
O=C1CN=C(c2ccccc2)c2cc([N+](=O)[O-])ccc2N1 [NITRAZEPAM]	733 mg/kg	1.5 mg/kg	1.5 mg/kg	1.5 mg/kg	1 mg/kg	–	0.8 mg/kg	–	–	0.5 mg/kg	–	–	–	50%	–
CN1C(=O)CNC(=O)c2cc([N+](=O)[O-])ccc21	–	–	–	–	> 102 mg/kg	–	> 102 mg/kg	–	51%	–	–	–	–	–	–
CN1C(=O)CN=C(c2ccccc2)c2cc(Cl)ccc21 [DIAZEPAM]	–	21.9 mg/kg	4.1 mg/kg	8.9 mg/kg	1.1 mg/kg	–	1.6 mg/kg	–	–	5.2 mg/kg	8%	–	–	–	–
CCOC1=NCC(=O)N(C)c2ccc(Cl)cc21	300 mg/kg	45.3 mg/kg	42.8 mg/kg	39.3 mg/kg	35.2 mg/kg	–	2.9 mg/kg	–	–	68.5 mg/kg	–	–	–	–	93%
